# Only a selection was taken, and hits are over-represented in it overall.
# TNAP act DEA – human TNAP enzyme activators, primary screen, biochemical, luminescent, intermediate phosphate acceptor level; 64,000 tested, under 10 active; AID 813, 2007; Alkaline phosphatase, tissue-nonspecific isozyme (Homo sapiens), P05186; purified TNAP, CDP-star luminescence, 100 mM DEA, 30 min; active compounds read high; scale: 0 levamisole-inhibited, 1 vehicle-only enzyme; activation factor at 20 µM;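 active means activation factor of at least 2 at 20 µM, relative to controls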
# Target sequence (P05186 whole entry, looked up): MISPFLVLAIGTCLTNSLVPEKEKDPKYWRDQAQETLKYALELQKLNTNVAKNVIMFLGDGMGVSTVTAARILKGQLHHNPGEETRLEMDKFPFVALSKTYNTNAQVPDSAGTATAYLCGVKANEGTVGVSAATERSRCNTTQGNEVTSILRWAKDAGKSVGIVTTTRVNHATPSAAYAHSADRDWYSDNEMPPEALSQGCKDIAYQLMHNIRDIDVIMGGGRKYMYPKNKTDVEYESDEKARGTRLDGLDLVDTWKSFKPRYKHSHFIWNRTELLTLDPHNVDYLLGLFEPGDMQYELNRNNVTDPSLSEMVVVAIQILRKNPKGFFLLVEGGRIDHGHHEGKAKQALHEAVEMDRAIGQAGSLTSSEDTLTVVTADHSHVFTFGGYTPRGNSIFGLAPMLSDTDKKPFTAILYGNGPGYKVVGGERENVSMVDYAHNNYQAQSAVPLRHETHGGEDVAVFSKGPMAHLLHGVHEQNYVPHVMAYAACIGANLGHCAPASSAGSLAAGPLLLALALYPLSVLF
# MMP-13 inhibitor – human MMP13 inhibitors, primary screen, biochemical, FRET peptide cleavage | Collagenase 3 (Homo sapiens), P45452 | MMP-13 fTHP FRET cleavage, Mca fluorescence | inhibition, % at 4 µM | actives 0.07% (n = 65,000) | AID 570, 2006;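 active means inhibition above the mean of compound-free control plate wells plus 3 SD, cut at about 14% in these data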;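 further: 0% = DMSO wells and 100% = wells with reference MMP-13 inhibitor after basal subtraction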
# Jurkat viability – cytotoxicity toward Jurkat T cells, primary screen, cytotoxicity control, cell-based, Jurkat E6.1, 60K MLSMR library; Jurkat E6.1 viability, ATP luminescence, 48 h; inhibition, % at 4 µM; actives 1.2% (n = 56,000); AID 463, 2006;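 active means inhibition above the mean inhibition of all tested compounds plus 3 SD, cut at about 28% in these data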
# HEK293 NFkB inh – inhibitors of PMA/ionomycin-induced NF-kB reporter, primary screen, antigen receptor NF-kB inhibitor project, cell-based, HEK-293 luciferase reporter, luminescence; HEK-293 NF-kB luciferase reporter; inhibition, % at 3 µM; actives 0.21% (n = 62,000);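 active means inhibition above the mean of all tested compounds plus 3 SD, cut at about 40% in these data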;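 further: 0% = stimulated DMSO wells and 100% = 10 µM reference inhibitor 5653914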
#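 Timing: 1 h pretreatment, 16 h stimulation, 37 °C; system: HEK-293 cells with stable firefly luciferase reporter driven by four HIV NF-kB elements; doses: 3 µM once, 0.30% DMSO; measured by: luciferase luminescence; control set: DMSO and 10 µM reference inhibitor; repeats: single test; reagent: PMA plus ionomycin mix as NF-kB-activating stimulus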
# Candida biofilm – clotrimazole potentiators killing Candida biofilms, primary screen, with clotrimazole, Alamar Blue. C. albicans biofilm + clotrimazole. actives 0.14% (n = 85,000). inhibition, % at 6 µM. AID 834, 2007;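 active means inhibition above 20%; inactive means inhibition below 20%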;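 further: preformed 24 hr biofilms exposed to compound for 48 hr; 0% = biofilm without compound and 100% = blank killed by clotrimazole plus chlorhexidine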
# An asterisk follows results filed as active; . = not tested or not shown.
SMILES,TNAP act DEA,MMP-13 inhibitor,Jurkat viability,HEK293 NFkB inh,Candida biofilm
Cn1ncnc2c(=O)n(C)c(=O)nc1-2,1,5,88*,99*,.
Cn1nc(-c2ccc(OCC(=O)N3CCN(Cc4ccccc4)CC3)cc2)c2ccccc2c1=O,.,1,58*,30,-3
Cc1ccc(-n2c(O)c(C=Nc3ccccc3N)c(=O)[nH]c2=O)cc1C,1,-2,86*,-9,0
Cn1cccc1CN1CCN(C(=O)COc2ccccc2)CC1,0.9,-5,-4,8,1
O=C1NC(=O)C(CCc2ccncc2)(C2CCCCC2)C(=O)N1,1,52*,0,0,1
c1ccc2cc3cc4ccccc4cc3cc2c1,.,.,.,.,14
O=C(CNC1CCCCC1)N1CCC2(CC1)OCCO2,.,.,.,.,2
C=CCn1c(O)c(C(C)=NCc2cc(OC)cc(OC)c2)c(=O)[nH]c1=O,0.9,1,37*,21,-1
CC(=NCCCN1CCOCC1)c1c(O)[nH]c(=O)[nH]c1=O,0.9,1,9,21,6
C=CCn1c(O)c(C(C)=NCc2cccnc2)c(=O)[nH]c1=O,0.9,-2,-2,2,4

# High-throughput results: PubChem BioAssay, several laboratories
